High-throughput results: PubChem, several laboratories
This is a sample that favours compounds with a hit; in the whole collection about 1.3% have one here.
PKD1 kinase inh: inhibitors of human PKD1 kinase, biochemical, fluorescence polarization; Serine/threonine-protein kinase D1 (Homo sapiens), Q15139; PKD1 kinase fluorescence polarization assay; inhibition, % (concentration not given with the values); hit rate 0.056% among 200,000; AID 797, 2007; in the data active means inhibition above about 50%
Hck-Nef inh: inhibitors of Nef-activated human Hck kinase, primary screen, biochemical, Z-Lyte FRET, 384-well, Hck-YEEI | Recombinant Hck-YEEI plus Nef, Z-Lyte FRET kinase assay | hit rate 0.68% among 220,000 | Tyrosine-protein kinase HCK (Homo sapiens), P08631 | inhibition, % at 20 µM;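 active means Hck-Nef kinase inhibition above about 50%, limit read from the data; inactive means inhibition below that limit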;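 further: 0% = DMSO with Hck plus Nef and 100% = Hck alone without Nef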
Rad51 HR inh: human RAD51 strand exchange inhibitors, primary screen, biochemical, fluorescence | hit rate 0.085% among 200,000 | DNA repair protein RAD51 homolog 1 (Homo sapiens), Q06609 | inhibition, % at 10 µM | hRad51 DNA strand exchange, fluorescence dequenching;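 active means inhibition above 40% at the single screening dose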;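 further: 0% = DMSO control wells and 100% = blanks with heterologous ssDNA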
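Test system: preformed human Rad51 ssDNA filaments. Compound dosing: single dose, 10 µM final compound. Incubation: filaments 15 min 37 °C, then compound 30 min. Technique: FRET fluorescence dequenching, excitation 485 nm, emission 520 nm. Read-out basis: percent inhibition from fluorescence, normalised to plate control and blank means. Benchmarks: plate controls and plate blanks.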
H9c2 TAG inh: inhibitors of triacylglycerol accumulation, primary screen, cell-based, uHTS, fluorescence, H9c2. H9c2 cells, Nile Red lipid (TAG) fluorescence; cells loaded with 200 µM oleic acid. inhibition, % at 12.5 µM. hit rate 0.66% among 230,000. AID 651582, 2012;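 active means pattern-corrected inhibition of lipid staining of at least 50% with the nuclear-stain viability signal not falling by more than 50%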;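 further: 0% = DMSO wells and 100% = triacsin C control wells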
Mdm2 ligase inh: MDM2-luciferase reporter signal enhancers, primary screen, MDM2 E3 ligase inhibitor project, cell-based, luminescence, 1536-well. cell-based MDM2 ubiquitination luciferase reporter, 2 h; 0 = plate control, 100 = twice control, blank-subtracted. hit rate 0.11% among 210,000. signal enhancement, % at 5 µM. AID 1230, 2008;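 active means signal enhancement of 30% or more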;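 further: luminescence tracks abundance of the self-degrading MDM2-luciferase fusion protein; higher signal means inhibition of MDM2 E3 ligase activity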
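Test system: mammalian cells stably expressing self-ubiquitinating, self-degrading MDM2 E3–luciferase fusion; Amount: 2000 cells in each well; Medium: DMEM; Schedule: 4 h settle plus 2 h compound, 37 °C; Technique: SteadyLite luciferase luminescence after 15 min room-temperature reagent incubation; Benchmarks: plate control and blank wells.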
PERK inhibitor: block of dimerizer-induced PERK translation repression, primary screen, PERK inhibitor project, CHO PERK-DD cells, SEAP luminescence, HTS; Eukaryotic translation initiation factor 2-alpha kinase 3 (Homo sapiens), Q9NZJ5; CHO PERK-DD fusion, SEAP luminescence translation reporter; inhibition, % at 5.6 µM; hit rate 0.17% among 220,000;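 active means inhibition above the mean inhibition of all tested compounds plus 3 SD, set separately per screening campaign, cut at about 2.9% in these data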;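 further: PERK kinase domain activated by AP20187 dimerizer at 100 nM; 0% = DMSO with dimerizer and 100% = rapamycin at 8.4 µM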
Target sequence (Q9NZJ5 whole entry, looked up, the tested form may be a part): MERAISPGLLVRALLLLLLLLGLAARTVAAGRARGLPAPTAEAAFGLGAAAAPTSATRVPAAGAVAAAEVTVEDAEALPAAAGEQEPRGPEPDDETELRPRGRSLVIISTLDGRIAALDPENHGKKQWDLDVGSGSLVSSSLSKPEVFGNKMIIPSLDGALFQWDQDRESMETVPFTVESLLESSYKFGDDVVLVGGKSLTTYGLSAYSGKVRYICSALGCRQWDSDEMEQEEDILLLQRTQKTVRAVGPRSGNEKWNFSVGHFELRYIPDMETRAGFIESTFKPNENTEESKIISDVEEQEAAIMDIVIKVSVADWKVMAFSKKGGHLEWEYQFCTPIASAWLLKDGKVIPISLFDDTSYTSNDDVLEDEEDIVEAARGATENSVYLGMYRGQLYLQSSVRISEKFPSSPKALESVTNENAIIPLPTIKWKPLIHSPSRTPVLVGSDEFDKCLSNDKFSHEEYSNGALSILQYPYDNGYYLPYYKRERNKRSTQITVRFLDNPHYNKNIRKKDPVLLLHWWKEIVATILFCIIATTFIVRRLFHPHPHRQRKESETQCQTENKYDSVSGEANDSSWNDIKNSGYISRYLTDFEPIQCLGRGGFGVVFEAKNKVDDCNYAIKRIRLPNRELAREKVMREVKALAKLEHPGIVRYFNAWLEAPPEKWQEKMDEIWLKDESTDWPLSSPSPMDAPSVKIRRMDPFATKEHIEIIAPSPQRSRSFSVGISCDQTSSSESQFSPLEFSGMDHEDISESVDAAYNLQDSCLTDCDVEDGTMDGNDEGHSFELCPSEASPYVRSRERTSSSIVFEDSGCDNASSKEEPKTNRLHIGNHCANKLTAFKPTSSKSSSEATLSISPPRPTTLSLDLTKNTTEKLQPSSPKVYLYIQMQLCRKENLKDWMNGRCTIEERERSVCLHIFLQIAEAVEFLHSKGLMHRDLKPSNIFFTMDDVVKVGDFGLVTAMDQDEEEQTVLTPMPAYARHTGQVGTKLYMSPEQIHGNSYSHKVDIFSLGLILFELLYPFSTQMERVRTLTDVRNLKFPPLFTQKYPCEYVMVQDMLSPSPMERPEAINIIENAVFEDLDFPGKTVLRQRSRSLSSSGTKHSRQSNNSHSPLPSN
Hck Nef conf: retest of Hck:Nef kinase inhibitor hits, confirmation, biochemical, Z-Lyte FRET, 384-well, p-Tyr peptide counterscreen. calls only at 10 µM. shares compounds with Hck-Nef inh. AID 463188, 2010. hit rate 28% among 1,300. Recombinant Hck-YEEI:Nef, Z-Lyte FRET kinase assay;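 active means average inhibition of at least 50%, with Z-scores no higher than 3 in both the phospho-tyrosine peptide and fluorescence counterscreens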
H9c2 TAG conf: triacylglycerol accumulation inhibitors, retest, confirmation, cell-based, single concentration, Nile Red fluorescence, H9c2; shares compounds with H9c2 TAG inh; H9c2 lipid accumulation; cells loaded with 200 µM oleic acid; inhibition, % at 12.5 µM; hit rate 71% among 990; AID 651629, 2012;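 active means mean inhibition across replicates of 40% or more; inactive means mean inhibition below 40%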;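 further: plate controls were DMSO only wells for no effect and Triacsin C treated wells for full effect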
An asterisk follows results filed as active; i = inactive; . = not tested or not shown; + = active, no number.

SMILES	PKD1 kinase inh	Hck-Nef inh	Rad51 HR inh	H9c2 TAG inh	Mdm2 ligase inh	PERK inhibitor	H9c2 TAG conf	others
FC(F)Oc1ccc(-c2csc(NNC3=NCCCCC3)n2)cc1	-3	2	11	119*	-9	0	125*
Nc1n[nH]c(-c2ccc([N+](=O)[O-])cc2[N+](=O)[O-])n1	-4	18	4	21	5	1	.
CCS(=O)(=O)Nc1cccc(C2=NN(S(=O)(=O)CC)C(c3ccccc3)C2)c1 (stereo unspecified)	-2	25	-2	-1	13	0	.
CC(NC(=O)c1sc2ccccc2c1Cl)C1CCCO1 (stereo unspecified)	-3	2	7	.	-8	0	.
Cc1ccc(CNC(=O)c2ccc(N3CCC4(CC3)CC(c3ccccc3)=NO4)c(NC(=O)c3ccc(Cl)c([N+](=O)[O-])c3)c2)cc1	.	.	.	51*	.	.	37
CC(O)[C@H]1CNC(=O)C(=O)N1CC1(c2ccccc2)CC1 (stereo partly specified)	.	18	2	16	2	.	.
Cc1ccccc1CN(c1ccc(C(=O)N/N=C/c2ccc(OCC(N)=O)cc2)cc1)S(C)(=O)=O	-6	-2	.	.	.	1	.
O=C(CCCCCNc1nc(=S)[nH]c2ccccc12)NCCC1=CCCCC1	-5	27	-14	0	0	0	.
COc1ccc(CCNS(=O)(=O)c2cnc(Cl)c(Br)c2)cc1OC	.	0	-16	-9	-9	-1	.
O=C1/C(=C/c2cccc([N+](=O)[O-])c2)CCc2ccccc21	-4	8	.	.	-7	-1	.
O=C(NC(=S)Nc1cccc(S(=O)(=O)NC2=NCCC2)c1)c1cc(-c2ccco2)nc2ccccc12	.	27	.	5	-1	1	.
O=C(Nc1ccccc1)c1cc(C2COCCN2C(=O)CCCc2ccccc2)on1 (stereo unspecified)	.	.	.	6	.	.	.
CCOc1ccc(OCC)c(NC(=O)CN(c2ccc(C)cc2)S(=O)(=O)c2c(C)noc2C)c1	-1	1	8	53*	-1	0	46*
O=C1N=C(N2CCOCC2)S/C1=C/c1ccc(-c2ccc(F)cc2)o1	-2	18	-4	66*	-10	-1	42*
C[C@@]12C(=O)Nc3ccc(Br)cc3C(=O)N1[C@H]1c3cc(Cl)ccc3OC[C@@H]1[C@@H]2c1ccccc1	.	.	.	52*	.	.	64*
C=CCOc1ccc(C[C@H](N)C(=O)NC[C@H]2O[C@@H](n3ccc(N)nc3=O)[C@H](O)[C@@H]2O)cc1	.	.	.	-3	.	.	.
CC1CCN(c2ccc3c(c2)S(=O)(=O)c2cccc(C(=O)NC4CCCCC4)c2C3=O)CC1	.	.	.	33	.	.	.
O=C(OCC(=O)N1CCN(C(=O)c2ccco2)CC1)c1cc(-c2ccco2)nc2ccccc12	4	6	0	.	-17	-1	.
Cc1c(=O)n(OCc2c(F)cccc2F)c2ccccc2[n+]1[O-]	-9	1	.	.	.	1	.
COc1ccc(-c2csc(NC(=S)NC(=O)/C=C/c3ccco3)n2)cc1Br	.	78*	-4	79*	-1	2	87*	Hck Nef conf=i
NC(=O)N/N=C/c1c(Sc2nnnn2-c2ccccc2)nc2ccccn2c1=O	.	3	7	52*	-8	0	64*
N=C1C(c2nc3ccccc3[nH]2)=C(O)CN1c1ccc(CC(=O)O)cc1	-3	1	-2	.	-15	0	.
Cc1ccccc1NC(=O)CSCC(=O)Nc1ccccc1C	1	12	-1	.	-9	0	.
COC(=O)C=C1CCC2C3CCC4=CC(=O)C(Br)CC4(C)C3C(=O)CC12C (stereo unspecified)	.	.	.	63*	.	.	85*
COc1cc(C(=O)N2CCN(c3cc(Cl)ccc3Cl)CC2)cc(OC)c1OC	-7	13	-4	54*	-3	1	65*
SMILES	PKD1 kinase inh	Hck-Nef inh	Rad51 HR inh	H9c2 TAG inh	Mdm2 ligase inh	PERK inhibitor	H9c2 TAG conf	others
Brc1ccc(-c2csc(NNC3=NCCCCC3)n2)cc1	3	-2	-4	130*	-20	0	129*
CC(C)Sc1nnc(NC(=O)c2ccco2)s1	-1	21	-4	55*	-9	0	18
COc1cc(OC)c2c(-c3ccccc3)cc(=O)oc2c1C(CCN1CCCCC1)c1ccc(N(C)C)cc1 (stereo unspecified)	.	25	0	68*	9	.	55*
CC(C)=CCNc1ncnc2c1c(C#N)cn2C1OC(CO)C(O)C1O (stereo unspecified)	.	.	.	58*	.	.	46*
O=C(CN1CCCCCC1)NCc1ccccc1	-11	-17	-2	4	-8	0	.
O=C1C[C@@H]2c3c(cccc3CN1Cc1ccc(Br)cc1)C[C@@H](O)[C@H]2O	.	.	.	-5	.	.	.
N#Cc1c(N2CCOCC2)nsc1-c1ccccc1	.	12	26	-6	-10	2	.
CC1=CC2=NC(=O)/C(=C\c3cccn3CCOc3ccccc3C)C(=N)N2O1	-2	19	10	.	-3	1	.
CCN(C[C@H]1N[C@@](CC)(C(=O)OC)[C@H]2C(=O)N(Cc3ccccc3)C(=O)[C@@H]12)S(=O)(=O)c1ccc(C(C)(C)C)cc1	.	.	.	65*	.	.	60*
CCCc1[nH]n(-c2ccc([N+](=O)[O-])cc2)c(=O)c1C=NCCc1c[nH]c2ccccc12	-8	1	2	63*	-5	1	65*
C=CCc1c(C)nc(-c2ccccc2)nc1N/N=C/c1ccncc1	3	-11	8	65*	-22	0	28
Cc1cc(=O)[nH]c(/N=C(\N)Nc2ccc(Oc3ccccc3)cc2)n1	.	52*	-1	-13	.	0	.	Hck Nef conf=i
C/C(CCC(C)C)=N\Nc1cc(C)c2ccccc2n1	0	3	0	13	-17	0	.
C=CCC[C@@H](Cc1ccc(F)cc1)C(=O)OC[C@H](C)NC(=O)[C@@H](CC=C)CC(=O)N[C@@H](CO)Cc1ccccc1	.	.	.	2	.	.	.
